In ChEMBL document CHEMBL1687733, “Topoisomerase I gene mutations at F270 in the large subunit and N184 in the small subunit contribute to the resistance mechanism of the unicellular parasite Leishmania donovani towards 3,3'-diindolylmethane” (Antimicrob Agents Chemother, 2009):
Changes are numbered by the printed parent chain. Calls of active or inactive are those of the source.

Experiments:
[1] = Binding affinity to recombinant drug-resistant Leishmania donovani LdDR50 topoisomerase 1b after 24 hrs by equilibrium dialysis method
In short: (§1)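 Recombinant His-tagged subunits expressed in E. coli BL21(DE3) pLysS, purified on Ni-NTA then phosphocellulose, reconstituted 1:1. Enzyme 200 μM with DIM 1–20 μM in 20 mM Tris-HCl pH 7.5, 50 mM NaCl, 10 mM MgCl2 for 30 min at 37°C, then dialysed (12–14 kDa cutoff) 24 h at 25°C. Free DIM measured by absorbance (ε 6.6 × 10^4 M−1); KD from saturation plot.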

DNA topoisomerase I = DNA topoisomerase I (Leishmania donovani (strain BPK282A1), UniProt E9BRC0, F270L); assay: Binding affinity to recombinant drug-resistant Leishmania donovani LdDR50 topoisomerase 1b large subunit F270L mutant after 24 hrs by equilibrium dialysis method; in short: as §1
Leishmania donovani [2] = assay: Inhibition of recombinant Leishmania donovani AG83 topoisomerase 1b-mediated religation of 14-mer/25-mer suicide DNA substrate at 20 uM after […] by PAGE analysis
In short: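 For cleavage, the 5′-32P 14-mer/25-mer suicide substrate (5 nM) was incubated with 0.15 μM reconstituted enzyme at 23°C, with or without 20 μM DIM. Complexes were shifted to 30°C for 2 min. A 300-fold excess of 11-mer acceptor was added for 30, 60 and 120 s. Samples were stopped with 1% SDS, trypsinised, and run on a sequencing gel to read the 23-mer religated product.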

Leishmania donovani [3] = assay: Inhibition of recombinant wild type Leishmania donovani AG83 topoisomerase 1b-mediated relaxation of supercoiled pBluescript SK(+) DNA at 10 uM after 30 mins using ethidium bromide staining
In short: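 Recombinant L and S subunits (E. coli, Ni-NTA then phosphocellulose) were reconstituted at a 1:1 molar ratio and dialysed 12 h at 4°C in 50 mM K-phosphate pH 7.5. Enzyme (30 fmol) acted on 90 fmol supercoiled pBS SK(+) for 30 min at 37°C, with DIM or 4% DMSO. Products ran on 1% agarose with ethidium bromide (0.5 μg/ml), and the supercoiled band was quantified.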

[4] = system: T1, DNA topoisomerase I (Leishmania donovani (strain BPK282A1)), E9BRC0 [F270L]; assay: Inhibition of recombinant drug-resistant Leishmania donovani LdDR50 topoisomerase 1b large subunit F270L mutant-mediated religation of 14-mer/25-mer suicide DNA substrate at 20 uM […] by PAGE analysis
T1 sequence (whole entry): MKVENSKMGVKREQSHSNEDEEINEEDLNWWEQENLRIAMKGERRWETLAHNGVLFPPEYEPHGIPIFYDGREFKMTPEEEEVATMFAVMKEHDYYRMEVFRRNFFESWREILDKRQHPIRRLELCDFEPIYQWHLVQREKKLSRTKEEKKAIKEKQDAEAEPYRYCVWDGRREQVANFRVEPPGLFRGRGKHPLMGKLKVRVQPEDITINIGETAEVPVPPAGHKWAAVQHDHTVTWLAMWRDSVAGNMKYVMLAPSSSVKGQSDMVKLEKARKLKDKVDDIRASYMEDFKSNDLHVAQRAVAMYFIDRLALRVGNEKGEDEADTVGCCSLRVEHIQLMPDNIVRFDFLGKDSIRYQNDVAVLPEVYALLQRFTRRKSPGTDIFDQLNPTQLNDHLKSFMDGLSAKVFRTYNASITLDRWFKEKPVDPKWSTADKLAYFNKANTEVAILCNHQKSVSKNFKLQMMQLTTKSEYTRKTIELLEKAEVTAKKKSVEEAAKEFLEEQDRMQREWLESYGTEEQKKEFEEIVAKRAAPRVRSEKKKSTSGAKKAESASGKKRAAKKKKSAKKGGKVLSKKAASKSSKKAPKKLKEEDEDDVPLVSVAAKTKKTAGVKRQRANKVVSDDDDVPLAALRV

[5] = system: T2, Leishmania donovani [F270L,K430N]; assay: Inhibition of recombinant drug-resistant Leishmania donovani LdDR50 topoisomerase 1b wild type small subunit and large subunit F270L, K430N mutant-mediated relaxation of supercoiled pBluescript SK(+) DNA at up to 50 uM after 30 mins using ethidium bromide staining
T2 sequence (whole entry): T1 sequence (whole entry) with K430N
In short: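 Reconstituted recombinant enzyme (30 fmol) with 90 fmol supercoiled pBluescript SK(+) DNA (3:1 DNA:enzyme), 30 min at 37°C with DIM (1–50 μM for fully mutant enzyme; 10 μM for single-site mutants); 4% DMSO vehicle control. Products on 1% agarose, ethidium bromide (0.5 μg/ml) stained; supercoiled monomer band quantified.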

[6] = Binding affinity to recombinant drug-resistant Leishmania donovani LdDR50 topoisomerase 1b large subunit F270L, K430N mutant and small subunit N184S mutant after 24 hrs by equilibrium dialysis method; in short: as §1
Leishmania donovani [7] = assay: Ratio of antimicrobial activity against drug-resistant Leishmania donovani LdDR50 to antimicrobial activity against wild type Leishmania donovani AG83; format: functional
In short: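 Cells washed twice in PBS, MTT added for 4 h, acidified isopropanol stop for 20 min at room temperature, A570 read. Growth expressed as % of untreated WT OD; three experiments.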

[8] = Binding affinity to recombinant wild type Leishmania donovani AG83 topoisomerase 1b after 24 hrs by equilibrium dialysis method
Leishmania donovani [9] = assay: Antimicrobial activity against wild type Leishmania donovani AG83 transfected with drug-resistant Leishmania donovani LdDR50 topoisomerase 1 F270L, K430N mutant in large subunit and N184S mutant in small subunit assessed as inhibition of parasite growth at 20 uM after 24 hrs by MTT assay; format: functional, organism-based
In short: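 WT promastigotes transfected by electroporation with mutant large-subunit (pXG-HYG, hygromycin selection) and/or small-subunit (pXG-GFP2+, G418 selection) topoisomerase I genes. Grown with DIM 1–20 μM for 24 h; MTT read-out, growth as % of optical density of untreated WT parasites.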

## c1ccc2c(Cc3c[nH]c4ccccc34)c[nH]c2c1 [ARUNDINE]
[1]
  Kd: 240 µM
DNA topoisomerase I
  Kd: 530 µM
Leishmania donovani [2]
  inhibition: Active
Leishmania donovani [3]
  inhibition: Active
[4]
  inhibition: inactive
[5]
  inhibition: inactive
[6]
  Kd: 240 µM
Leishmania donovani [7]
  Ratio: 42
[8]
  Kd: 9.7 nM
Leishmania donovani [9]
  Activity: inactive
